Measurements as given in ChEMBL document CHEMBL3046880, “Syntheses and herbicidal activities of novel triazolinone derivatives” (J Agric Food Chem, 2008).

What was measured:
Type in all cases: functional
Brassica juncea [1] = experiment: Herbicidal activity against Brassica juncea assessed as growth inhibition at 150 g of active ingredient/ha administered using post-emergence treatment measured 15 days post treatment protocol under greenhouse conditions
How it was run: (§1)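 Test agents were formulated as 100 g/L emulsified concentrates (DMF solvent, TW-80 emulsifier), diluted with water and sprayed postemergence on pot-grown weeds. Seeds were sown 1-3 cm deep in clay soil (pH 6.5, 1.6% organic matter, 37.3% clay, CEC […]) and grown at 15–30 °C in a greenhouse. Dicots were treated at the two-leaf stage. Untreated and DMF-treated plants served as controls. Activity was scored visually 15 days after treatment.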

Digitaria sanguinalis [2] = experiment: Herbicidal activity against Digitaria sanguinalis (hairy crabgrass) assessed as growth inhibition at 75 g of active ingredient/ha administered using post-emergence treatment measured 15 days post treatment protocol under greenhouse conditions; how it was run: as §1
Senna tora [3] = experiment: Herbicidal activity against Senna tora assessed as growth inhibition at 37.5 g of active ingredient/ha administered using post-emergence treatment measured 15 days post treatment protocol under greenhouse conditions; how it was run: as §1
Cerastium arvense [4] = experiment: Herbicidal activity against Cerastium arvense assessed as growth inhibition at 75 g of active ingredient/ha administered using post-emergence treatment measured 15 days post treatment protocol under greenhouse conditions; how it was run: as §1
Senna tora [5] = experiment: Herbicidal activity against Senna tora assessed as growth inhibition at 150 g of active ingredient/ha administered using post-emergence treatment measured 15 days post treatment protocol under greenhouse conditions; how it was run: as §1
Echinochloa crus-galli [6] = experiment: Herbicidal activity against Echinochloa crus-galli (barnyard grass) assessed as growth inhibition at 37.5 g of active ingredient/ha administered using post-emergence treatment measured 15 days post treatment protocol under greenhouse conditions; how it was run: as §1
Echinochloa crus-galli [7] = experiment: Herbicidal activity against Echinochloa crus-galli (barnyard grass) assessed as growth inhibition at 150 g of active ingredient/ha administered using post-emergence treatment measured 15 days post treatment protocol under greenhouse conditions; how it was run: as §1
Portulaca oleracea [8] = experiment: Herbicidal activity against Portulaca oleracea assessed as growth inhibition at 37.5 g of active ingredient/ha administered using post-emergence treatment measured 15 days post treatment protocol under greenhouse conditions; how it was run: as §1
Eclipta prostrata [9] = experiment: Herbicidal activity against Eclipta prostrata assessed as growth inhibition at 37.5 g of active ingredient/ha administered using post-emergence treatment measured 15 days post treatment protocol under greenhouse conditions; how it was run: as §1
Chenopodium album [10] = experiment: Herbicidal activity against Chenopodium album assessed as growth inhibition at 75 g of active ingredient/ha administered using post-emergence treatment measured 15 days post treatment protocol under greenhouse conditions; how it was run: as §1
Eclipta prostrata [11] = experiment: Herbicidal activity against Eclipta prostrata assessed as growth inhibition at 75 g of active ingredient/ha administered using post-emergence treatment measured 15 days post treatment protocol under greenhouse conditions; how it was run: as §1
Digitaria sanguinalis [12] = experiment: Herbicidal activity against Digitaria sanguinalis (hairy crabgrass) assessed as growth inhibition at 37.5 g of active ingredient/ha administered using post-emergence treatment measured 15 days post treatment protocol under greenhouse conditions; how it was run: as §1
Setaria viridis [13] = experiment: Herbicidal activity against Setaria viridis (green foxtail) assessed as growth inhibition at 75 g of active ingredient/ha administered using post-emergence treatment measured 15 days post treatment protocol under greenhouse conditions; how it was run: as §1
Amaranthus retroflexus [14] = experiment: Herbicidal activity against Amaranthus retroflexus assessed as growth inhibition at 150 g of active ingredient/ha administered using post-emergence treatment measured 15 days post treatment protocol under greenhouse conditions; how it was run: as §1
Amaranthus retroflexus [15] = experiment: Herbicidal activity against Amaranthus retroflexus assessed as growth inhibition at 37.5 g of active ingredient/ha administered using post-emergence treatment measured 15 days post treatment protocol under greenhouse conditions; how it was run: as §1
Echinochloa crus-galli [16] = experiment: Herbicidal activity against Echinochloa crus-galli (barnyard grass) assessed as growth inhibition at 75 g of active ingredient/ha administered using post-emergence treatment measured 15 days post treatment protocol under greenhouse conditions; how it was run: as §1
Setaria viridis [17] = experiment: Herbicidal activity against Setaria viridis (green foxtail) assessed as growth inhibition at 37.5 g of active ingredient/ha administered using post-emergence treatment measured 15 days post treatment protocol under greenhouse conditions; how it was run: as §1
Cerastium arvense [18] = experiment: Herbicidal activity against Cerastium arvense assessed as growth inhibition at 150 g of active ingredient/ha administered using post-emergence treatment measured 15 days post treatment protocol under greenhouse conditions; how it was run: as §1
Amaranthus retroflexus [19] = experiment: Herbicidal activity against Amaranthus retroflexus assessed as growth inhibition at 75 g of active ingredient/ha administered using post-emergence treatment measured 15 days post treatment protocol under greenhouse conditions; how it was run: as §1
Digitaria sanguinalis [20] = experiment: Herbicidal activity against Digitaria sanguinalis (hairy crabgrass) assessed as growth inhibition at 150 g of active ingredient/ha administered using post-emergence treatment measured 15 days post treatment protocol under greenhouse conditions; how it was run: as §1
Chenopodium album [21] = experiment: Herbicidal activity against Chenopodium album assessed as growth inhibition at 37.5 g of active ingredient/ha administered using post-emergence treatment measured 15 days post treatment protocol under greenhouse conditions; how it was run: as §1
Senna tora [22] = experiment: Herbicidal activity against Senna tora assessed as growth inhibition at 75 g of active ingredient/ha administered using post-emergence treatment measured 15 days post treatment protocol under greenhouse conditions; how it was run: as §1
Cerastium arvense [23] = experiment: Herbicidal activity against Cerastium arvense assessed as growth inhibition at 37.5 g of active ingredient/ha administered using post-emergence treatment measured 15 days post treatment protocol under greenhouse conditions; how it was run: as §1
Setaria viridis [24] = experiment: Herbicidal activity against Setaria viridis (green foxtail) assessed as growth inhibition at 150 g of active ingredient/ha administered using post-emergence treatment measured 15 days post treatment protocol under greenhouse conditions; how it was run: as §1
Portulaca oleracea [25] = experiment: Herbicidal activity against Portulaca oleracea assessed as growth inhibition at 150 g of active ingredient/ha administered using post-emergence treatment measured 15 days post treatment protocol under greenhouse conditions; how it was run: as §1
Brassica juncea [26] = experiment: Herbicidal activity against Brassica juncea assessed as growth inhibition at 37.5 g of active ingredient/ha administered using post-emergence treatment measured 15 days post treatment protocol under greenhouse conditions; how it was run: as §1
Portulaca oleracea [27] = experiment: Herbicidal activity against Portulaca oleracea assessed as growth inhibition at 75 g of active ingredient/ha administered using post-emergence treatment measured 15 days post treatment protocol under greenhouse conditions; how it was run: as §1
Brassica juncea [28] = experiment: Herbicidal activity against Brassica juncea assessed as growth inhibition at 75 g of active ingredient/ha administered using post-emergence treatment measured 15 days post treatment protocol under greenhouse conditions; how it was run: as §1
Chenopodium album [29] = experiment: Herbicidal activity against Chenopodium album assessed as growth inhibition at 150 g of active ingredient/ha administered using post-emergence treatment measured 15 days post treatment protocol under greenhouse conditions; how it was run: as §1

Compound: Cc1nn(-c2cc(NS(C)(=O)=O)c(Cl)cc2Cl)c(=O)n1C(F)F [SULFENTRAZONE]
- growth inhibition (GI) (Brassica juncea [1]): 100%
- growth inhibition (GI) (Digitaria sanguinalis [2]): 50%
- growth inhibition (GI) (Senna tora [3]): >80%
- growth inhibition (GI) (Cerastium arvense [4]): 100%
- growth inhibition (GI) (Senna tora [5]): >80%
- growth inhibition (GI) (Echinochloa crus-galli [6]): 50%
- growth inhibition (GI) (Echinochloa crus-galli [7]): <50%
- growth inhibition (GI) (Portulaca oleracea [8]): 100%
- growth inhibition (GI) (Eclipta prostrata [9]): 100%
- growth inhibition (GI) (Chenopodium album [10]): 100%
- growth inhibition (GI) (Eclipta prostrata [11]): 100%
- growth inhibition (GI) (Digitaria sanguinalis [12]): 50%
- growth inhibition (GI) (Setaria viridis [13]): 50%
- growth inhibition (GI) (Amaranthus retroflexus [14]): 100%
- growth inhibition (GI) (Amaranthus retroflexus [15]): 100%
- growth inhibition (GI) (Echinochloa crus-galli [16]): 50%
- growth inhibition (GI) (Setaria viridis [17]): <50%
- growth inhibition (GI) (Cerastium arvense [18]): 100%
- growth inhibition (GI) (Amaranthus retroflexus [19]): 100%
- growth inhibition (GI) (Digitaria sanguinalis [20]): <50%
- growth inhibition (GI) (Chenopodium album [21]): 100%
- growth inhibition (GI) (Senna tora [22]): >80%
- growth inhibition (GI) (Cerastium arvense [23]): >80%
- growth inhibition (GI) (Setaria viridis [24]): >80%
- growth inhibition (GI) (Portulaca oleracea [25]): 100%
- growth inhibition (GI) (Brassica juncea [26]): >80%
- growth inhibition (GI) (Portulaca oleracea [27]): 100%
- growth inhibition (GI) (Brassica juncea [28]): 100%
- growth inhibition (GI) (Chenopodium album [29]): 100%
